TRPC4 PAM: positive allosteric modulators of TRPC4, primary screen, cell-based, mouse TRPC4beta, HEK293 mu-opioid, Fluo-4 calcium; Short transient receptor potential channel 4 (Mus musculus), Q9QUQ5; 0.42% of 310,000 active; DAMGO EC20, Fluo-4 Ca2+ flux; stronger effect = higher value; B-score at 10 µM;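 active = B-score of calcium response area above 5 SD of library B-scores, with initial fluorescence ratio within 5 SD of library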
Target sequence (Q9QUQ5 whole entry, looked up): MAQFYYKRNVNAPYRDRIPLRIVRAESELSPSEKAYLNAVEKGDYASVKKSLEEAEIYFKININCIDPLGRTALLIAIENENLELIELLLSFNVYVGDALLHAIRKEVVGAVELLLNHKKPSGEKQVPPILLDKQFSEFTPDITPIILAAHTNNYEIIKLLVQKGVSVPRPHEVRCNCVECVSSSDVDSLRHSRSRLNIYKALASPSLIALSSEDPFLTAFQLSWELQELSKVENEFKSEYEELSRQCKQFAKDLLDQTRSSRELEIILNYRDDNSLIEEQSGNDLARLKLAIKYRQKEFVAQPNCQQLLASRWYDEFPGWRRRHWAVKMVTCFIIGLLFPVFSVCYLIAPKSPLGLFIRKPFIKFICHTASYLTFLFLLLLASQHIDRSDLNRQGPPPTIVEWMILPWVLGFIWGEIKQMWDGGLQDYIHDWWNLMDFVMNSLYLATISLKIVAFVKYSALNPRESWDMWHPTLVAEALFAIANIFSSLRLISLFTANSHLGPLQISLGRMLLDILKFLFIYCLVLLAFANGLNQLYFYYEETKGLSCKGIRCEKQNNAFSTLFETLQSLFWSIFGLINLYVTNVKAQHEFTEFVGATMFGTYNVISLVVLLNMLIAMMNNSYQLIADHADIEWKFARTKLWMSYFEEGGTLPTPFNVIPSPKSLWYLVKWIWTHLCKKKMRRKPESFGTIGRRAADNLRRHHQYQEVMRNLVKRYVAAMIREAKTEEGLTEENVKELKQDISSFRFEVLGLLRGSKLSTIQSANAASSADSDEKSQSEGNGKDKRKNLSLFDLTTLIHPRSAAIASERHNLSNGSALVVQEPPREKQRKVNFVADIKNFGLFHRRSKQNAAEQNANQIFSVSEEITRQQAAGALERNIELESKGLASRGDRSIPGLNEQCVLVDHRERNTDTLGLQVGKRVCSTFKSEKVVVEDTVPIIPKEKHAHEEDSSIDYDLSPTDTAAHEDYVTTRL
TRPC4 agonist: activators of mouse TRPC4 channel, primary screen, Fluo4 calcium, HEK293 TRPC4beta/mu-opioid cells. 0.49% of 310,000 active. Fluo4 calcium fluorescence; stronger effect = higher value. B-score at 10 µM. AID 2237, 2010. Short transient receptor potential channel 4 (Mus musculus), Q9QUQ5;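 active = B-score above 5 SD of library B-scores, and initial fluorescence ratio not above library mean plus 5 SD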;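 note: positive B-score marks a calcium rise read as TRPC4 activation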
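Material: HEK293 stable line with TRPC4beta plus mu-opioid receptor; technique: Fluo4 calcium-sensitive dye fluorescence, kinetic, 1 Hz baseline; timing: Fluo4 dye loading 45 min at room temperature, 110 s recording; controls: assay buffer as low control, maximal DAMGO as high control; read-out: integrated baseline-normalised fluorescence ratio, converted to per-well B score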
TRPC4 inh: inhibitors of mouse TRPC4 channel, primary screen, Fluo4 calcium, HEK293 TRPC4beta/mu-opioid cells; DAMGO-evoked Fluo4 calcium flux; stronger effect = lower value; B-score at 10 µM; AID 2247, 2010; Short transient receptor potential channel 4 (Mus musculus), Q9QUQ5; 0.39% of 300,000 active;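 active = B-score over 3 SD under the library average, no early fluorescence shift, positive overall ratio signal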
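Test system – stable TRPC4beta/mu-opioid receptor HEK293 cells · Probe or stimulus – DAMGO, a submaximal dose followed by a maximal one · Dosing – one concentration per compound · Signal – Fluo4 calcium fluorescence by kinetic imaging, 5 s 1 Hz baseline · Evaluation – per-well B score of integrated baseline-normalized Fluo4 ratio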
TRPC6 inh: mouse TRPC6 channel inhibitors, primary screen, cell-based, HEK293, membrane potential dye; Short transient receptor potential channel 6 (Mus musculus), Q61143; ACh-evoked depolarization; stronger effect = lower value; B-score at 10 µM; 1.1% of 310,000 active;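 active = B-score under library mean minus 3 SD, initial fluorescence not abnormally high, positive integrated signal ratio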;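 note: B-score derived from integrated fluorescence ratio over the kinetic read; more negative B-score means stronger inhibition of depolarization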
TRPC6 activator: mouse TRPC6 channel activators, primary screen, cell-based, HEK293, membrane potential dye; AID 2550, 2010; 0.13% of 310,000 active; HEK293-TRPC6 membrane potential dye fluorescence; stronger effect = higher value; B-score at 10 µM;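 active = B-score of the integrated fluorescence ratio above library mean plus 3 SD, and starting fluorescence ratio within library mean plus 5 SD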;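 note: higher score means more depolarization so channel activation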
Large screens that a line does not name were inactive. The list is not random: actives were taken first. Their share in the collection is about 2.3%.

O=C(NNC1=C(C(=O)C(F)(F)F)CCC1)c1cccc(O)c1	none
N/C(=N\OC(=O)Cc1ccc(-c2ccccc2)cc1)c1ccncc1	none
CC(=O)C12CCCCC1CC1[C@@H]3CC(C)C4=CC(=O)CC[C@]4(C)C3CC[C@@]12C (stereo not given in full)	TRPC4 PAM 12
c1ccc2c(-c3cn4ccccc4n3)c[nH]c2c1	TRPC4 inh -9, TRPC6 inh -5.47
O=Cc1cc(N=Nc2ccccc2Cl)ccc1O	TRPC4 inh -7
O=C1C(Cl)=C(N2CCN(Cc3ccccc3)CC2)C(=O)N1Cc1ccccc1	none
CC(C)(Sc1cc(C(C)(C)C)c(O)c(C(C)(C)C)c1)Sc1cc(C(C)(C)C)c(O)c(C(C)(C)C)c1	TRPC4 agonist 83
CN(C)CCNC(=O)c1sc2cccc(F)c2c1Cl	TRPC4 PAM 11
O=C(Cn1ncc(Cl)c(Cl)c1=O)N1CCN(S(=O)(=O)c2ccc3ccccc3c2)CC1	none
COc1ccc(O)c(CN2CCCC(N3CCN(c4ccccc4OC)CC3)C2)c1 (stereo not given)	TRPC4 agonist 43
CN(C)S(=O)(=O)c1ccc(C(=O)NCCSc2ccccc2)cc1	none
Cc1ccc(N2CCN(S(=O)(=O)c3c(C)noc3C)CC2C)cc1 (stereo not given)	none
CCCCc1ccc(N/C(N)=N/c2nc(C)cc(C)n2)cc1	TRPC4 agonist 77
c1ccc(CCNc2nc(-c3ccccn3)nc3ccccc23)cc1	TRPC4 inh -6
Cc1ccc(S(=O)(=O)C(C)C(=O)c2ccc3c(c2)OCCO3)cc1 (stereo not given)	none
COc1ccc(CCNC(=O)C2CCN(C(=O)c3ccc(C(C)(C)C)cc3)CC2)cc1	TRPC4 PAM 17
COc1ccc(OC)c(NC(=O)COC(=O)/C=C/c2ccc(Cl)cc2)c1	none
CCOc1ccc(C(=O)NCC(c2cccs2)N(C)C)cc1 (stereo not given)	TRPC4 agonist 50
CC1CCc2nc3sc4c(c3c(N)c2C1)CCCC4 (stereo not given)	none
CN(C1=C(N2CCCCC2)C(=O)c2ccccc2C1=O)c1ccccc1	TRPC6 inh -7.16
CCC(C)(C)n1nnnc1C(c1ccc(O)c(OC)c1)N1CCN(c2nc3ccccc3s2)CC1 (stereo not given)	TRPC4 agonist 58
O=C(Nc1ccnn1C1CCN(CCCC2CCCC2)CC1)c1ccccc1Cl	TRPC4 inh -8
Cc1cc(Nc2ccc3c(c2)OCCO3)c2ccccc2n1	none
CN1CCc2c1nc1ccccc1c2N (tested in a mixture with another compound)	none
CCCC1=Nc2cc(C(=O)N3CCCC3)ccc2Sc2ccc(C)cc21	TRPC4 agonist 54
CCc1cc(C(=O)Nc2ccc(S(=O)(=O)NC3=NCCCCC3)cc2)sc1C	none
Cc1ccccc1NC(=O)NCCCN1CCN(c2ccccc2)CC1	none
CCOC(=O)C1(CC2CC2)CCN(Cc2cnc(-c3ccccc3C)nc2)CC1	TRPC4 agonist 118
O=C(CN1CCCCC1)Nc1cc(Cl)ccc1Oc1ccccc1	none
COC(=O)c1[nH]c2ccccc2c1NC(=O)CN1CC(C)OC(C)C1 (stereo not given)	none
Cc1cc(C)c2nc(Cl)c(C3NC(=O)c4ccccc4N3)cc2c1 (stereo not given)	none
Clc1ccccc1C1CC(c2ccccc2)=Nc2ccccc2N1 (stereo not given)	TRPC4 PAM 10
COc1ccccc1-n1c(SCC(=O)N2CCCC2)nnc1-c1ccccc1	none
CC(NC(=O)c1ccccc1NC(=O)CN1CCc2ccccc2C1)c1ccccc1 (stereo not given)	TRPC4 PAM 15
OCCNc1nc(NCc2ccccc2)c2ccccc2n1	TRPC4 inh -6
COc1cc(OC)cc(Oc2ccc(S(=O)(=O)N3CCCCC3)cc2[N+](=O)[O-])c1	none
CCN(CC)CCCNC(=S)N1CCN(c2nc3ccccc3n2CC)CC1	TRPC4 PAM 15
CCN1CCN(c2c(S(=O)(=O)c3ccc(C)c(C)c3)cnc3ccc(F)cc23)CC1	TRPC4 agonist 61
CCCOc1cc(C)c(S(=O)(=O)n2ccc(C)n2)cc1C	TRPC4 PAM 13
CN(C)c1ccc(NC(=S)N2CCN(c3ncc(C(F)(F)F)cc3Cl)CC2)cc1	TRPC4 agonist 127
CC1(C)CC(=O)c2cc(C(=O)NCc3ccco3)c(=O)n(-c3ccc(Cl)cc3)c2C1	TRPC4 agonist 121
COc1ccccc1C1(CCNC(C)c2cccs2)CCOC(C(C)C)C1 (stereo not given)	TRPC4 agonist 77
CCCCCC(=O)Nc1cc(S(=O)(=O)N2CCOCC2)ccc1Oc1ccc(OCC)cc1	none
CCOC(=O)N1CCN(S(=O)(=O)c2ccc(C(=O)NNc3nc4c(C)cc(C)cc4s3)cc2)CC1	TRPC4 PAM 10
CCCn1c(SCC(=O)NC(=O)Nc2ccc(C)cc2C)n[nH]c1=O	TRPC4 PAM 12
CCOC(=O)c1c(S(=O)(=O)NCC2CCN(Cc3cccc(F)c3)CC2)c(C)n(C)c1C	none
Cc1cccc(Cc2ncc(C(F)(F)F)cc2Cl)c1	none
CCn1cc(/C=N\NC(=O)c2ccccc2Cl)cn1	none
CNC(=S)NNC(=O)c1cccn(Cc2cccc(C(F)(F)F)c2)c1=O	TRPC4 PAM 25
COc1cccc(CNCCc2c[nH]c3ccccc23)c1OCc1ccccc1	none
CCC1=Nc2cc(C(=O)N3CCCCC3)ccc2Sc2ccc(C)cc21	none
CCc1ccc(NC(=O)CCn2ccnc2C)cc1	none
CN1CCN(c2ccc(NC(=O)c3ccc(Br)o3)cc2)CC1	TRPC4 inh -7
COc1ccc(CNCc2cccc(Oc3ccccc3)c2)cc1	TRPC4 inh -6
CCC(C)(C)n1nnnc1CN(Cc1cccs1)Cc1cc2cc(OC)ccc2[nH]c1=O	TRPC4 PAM 11
CN(C(=O)CSc1nc(-c2ccc(C(C)(C)C)cc2)c(C#N)c(=O)[nH]1)C1CCCCC1	TRPC4 inh -6
CN1CCN(/N=C/c2nc(-c3ccccc3)n3ccccc23)CC1	none
CCc1c(C)c(C#N)c2nc3ccccc3n2c1Cl	none
COc1ccc(OC)c(Cc2nnc(CCC(=O)NC3CCCCC3)o2)c1	none
O=C(Nc1ccnn1C1CCN(Cc2ccccc2OC(F)F)CC1)c1cccnc1	none
O=C(CN1CCCCCC1)Nc1ccccc1Oc1ccccc1	TRPC4 inh -6
CCCc1nc(SC2CCCC2)c2c(=O)n(C)c(=O)n(C)c2n1	TRPC4 inh -5
Cc1nc([N+](=O)[O-])cn1CC(=O)Nc1ccc(F)c(Cl)c1	none
CCN(CC)CCn1c(=O)n(-c2ccc(Cl)cc2)c(=O)c2c3c(sc21)CN(C)CC3	none

Compound activity deposited in PubChem BioAssay by Johns Hopkins Ion Channel Center.
